Laboratory results as given in article PMC9052103 (RSC Advances, 2020).
Where two headings read alike, the source gives them in different places.

How the values were obtained:
S. aureus FtsZ (SaFtsZ) = S. aureus FtsZ (SaFtsZ) (Staphylococcus aureus, UniProt P0A031); assay: GTPase activity assay; type: biochemical
How it was run: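 Phosphate-release kit assay: S. aureus FtsZ (7.3 μM) in assay buffer with 1% DMSO vehicle or varied concentrations of test compound. Reaction started with 200 μM GTP and run 30 min at room temperature. Colour reagent added for another 30 min to stop the reaction, and inorganic phosphate read at 620 nm. Triplicates.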

S. aureus FtsZ = biological target: T1, S. aureus FtsZ (Staphylococcus aureus, UniProt P0A031); assay: Light-scattering assay of FtsZ polymerization; type: biochemical; settings: for Effect on FtsZ polymerization at a concentration gradient: 0.125–0.5 μg mL^−1; for Light scattering signal compared to control (FtsZ polymerization): same concentration, 0.125 μg mL^−1
T1 sequence (P0A031 1-390): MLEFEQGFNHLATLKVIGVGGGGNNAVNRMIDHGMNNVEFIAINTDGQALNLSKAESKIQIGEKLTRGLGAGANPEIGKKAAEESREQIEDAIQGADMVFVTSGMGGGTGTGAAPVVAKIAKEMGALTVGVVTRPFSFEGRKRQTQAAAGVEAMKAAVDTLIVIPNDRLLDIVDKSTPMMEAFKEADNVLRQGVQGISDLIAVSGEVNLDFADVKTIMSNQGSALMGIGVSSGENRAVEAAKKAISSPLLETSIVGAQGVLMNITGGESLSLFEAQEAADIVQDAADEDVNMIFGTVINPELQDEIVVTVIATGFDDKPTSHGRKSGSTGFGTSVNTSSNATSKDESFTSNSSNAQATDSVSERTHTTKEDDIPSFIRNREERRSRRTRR
How it was run: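 S. aureus FtsZ (4 μM) in 50 mM MOPS pH 6.5, preincubated 10 min at 25 °C with 1% DMSO vehicle or test compound. Baseline set after adding 50 mM KCl and 10 mM MgCl2. After 10 min, 1 mM GTP added. 90° light scattering (excitation/emission 600 nm) followed for 25 min, with blank background subtracted. Rate and extent of polymerization calculated. Triplicates.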

[1] = test system: S. epidermidis ATCC 12228; assay: MIC, 96-well microtiter broth dilution; type: cell-based
[2] = test system: human renal tubular epithelial cells (HK-2); assay: CCK-8 cytotoxicity assay; type: cell-based; settings: Epithelial cell, 48 h, read-out: IC50 HK-2
How it was run: (§1)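 Cells seeded at 5000 per well and allowed to adhere overnight at 37 °C, then exposed to test compound for 48 h. CCK-8 reagent added for a further 3 h, with absorbance read at 450 nm. Triplicates.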

SaFtsZ = SaFtsZ (Staphylococcus aureus, UniProt P0A031); assay: SaFtsZ binding affinity assay; design: species or system S. aureus
How it was run: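 Fluorescence titration at 25 °C in 50 mM Tris–HCl pH 7.4, 50 mM KCl, 2 mM magnesium acetate. Test compound at 3.51 or 3.68 μM titrated with SaFtsZ in 0.4 μM steps (0.4–6.4 μM), equilibrating 2 min per step. Excitation 493 nm, emission 500–700 nm, buffer-titration background subtracted. Kd obtained by nonlinear fit to an independent-site model.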

S. aureus ATCC 29213 [3] = assay: MIC, 96-well microtiter broth dilution; type: cell-based; settings: for MIC: Staphylococcus aureus; for MIC S. aureus ATCC 29213: Table 2
S. aureus ATCC 29213 [4] = assay: In vitro drug resistance development, serial passage; type: cell-based
How it was run: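 Serial passage against S. aureus ATCC 29213: culture from the 0.5 × MIC well of the prior MIC plate diluted to 5 × 10^5 CFU mL−1 and exposed to a range of test compound concentrations. MIC read after 24 h at 37 °C. Cycle repeated 35 times. Ciprofloxacin, vancomycin and rifampin passaged in parallel.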

S. aureus ATCC BAA-1747 = assay: MIC, 96-well microtiter broth dilution; type: cell-based; settings: for MIC S. aureus ATCC BAA-1747: MRSA
S. aureus ATCC BAA-41 = assay: MIC, 96-well microtiter broth dilution; type: cell-based; settings: for MIC S. aureus ATCC BAA-41: MRSA
E. faecium ATCC 700221 = assay: MIC, 96-well microtiter broth dilution; type: cell-based; settings: for MIC E. faecium ATCC 700221: Vancomycin-resistant strain, Table 2
S. aureus ATCC BAA-1720 = assay: MIC, 96-well microtiter broth dilution; type: cell-based; settings: for MIC S. aureus ATCC BAA-1720: MRSA
E. coli ATCC 25922 = assay: MIC, 96-well microtiter broth dilution; type: cell-based
MRSA strains = assay: MIC, summary over MRSA strains; type: cell-based, S. aureus; settings: Staphylococcus aureus, read-out: MIC against MRSA
E. faecium ATCC 49624 = assay: MIC, 96-well microtiter broth dilution; type: cell-based
E. faecalis ATCC 29212 = assay: MIC, 96-well microtiter broth dilution; type: cell-based
Z-ring in B. subtilis = assay: Visualization of Z-ring; type: cell-based; settings: 0.5 × MIC, 4 h
How it was run: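 B. subtilis carrying IPTG-inducible GFP-FtsZ plasmid grown in LB with 30 μg mL−1 chloramphenicol at 37 °C with shaking; overnight culture diluted to 1% in LB with 40 μM IPTG plus test compound at 0.5 × MIC, 4 h at 37 °C. Cells fixed, resuspended in PBS, placed on 0.1% (w/v) poly-L-lysine-coated slides; imaged by confocal microscopy, 40× oil immersion.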

S. aureus ATCC 43300 = assay: MIC, 96-well microtiter broth dilution; type: cell-based; settings: for MIC S. aureus ATCC 43300: MRSA
[5] = test system: human bronchial epithelium cells (16HBE); assay: CCK-8 cytotoxicity assay; type: cell-based; settings: 48 h, read-out: IC50 16HBE
How it was run: as §1

[6] = test system: mouse fibroblast cells (L929); assay: CCK-8 cytotoxicity assay; type: cell-based; settings: L929, 48 h, read-out: IC50 L929
How it was run: as §1

E. coli ATCC 8739 = assay: MIC, 96-well microtiter broth dilution; type: cell-based; settings: Escherichia coli, ATCC8739, read-out: MIC E. coli ATCC 8739
E. coli ATCC BAA-2469 = assay: MIC, 96-well microtiter broth dilution; type: cell-based; settings: NDM-1 expressing strain
A. baumannii ATCC 19606 = assay: MIC, 96-well microtiter broth dilution; type: cell-based; settings: Multi-drug resistant strain
[7] = test system: P. aeruginosa ATCC BAA-2108; assay: MIC, 96-well microtiter broth dilution; type: cell-based; settings: Multi-drug resistant strain
S. aureus ATCC BAA-44 = assay: MIC, 96-well microtiter broth dilution; type: cell-based
B. subtilis 168 = assay: MIC, 96-well microtiter broth dilution; type: cell-based
E. cloacae ATCC BAA-1143 = assay: MIC, 96-well microtiter broth dilution; type: cell-based; settings: AmpC beta-lactamase expressing strain
[8] = test system: K. pneumoniae ATCC BAA-2470; assay: MIC, 96-well microtiter broth dilution; type: cell-based; settings: NDM-1 expressing strain

CC1CCN(CCCN2/C(=C/c3cc[n+](C)c4ccccc34)Sc3ccccc32)CC1.[I-] [Compound 4b4, (Z)-1-Methyl-4-((3-(3-(4-methylpiperidin-1-yl)propyl)benzo[d]thiazol-2(3H)-ylidene)methyl)quinolin-1-ium iodide]
Effect on GTPase activity of SaFtsZ (S. aureus FtsZ (SaFtsZ)): did not show any effect
Effect on FtsZ polymerization at a concentration gradient (S. aureus FtsZ): enhance FtsZ polymerization in a dose-dependent manner
Light scattering signal compared to control (FtsZ polymerization) (S. aureus FtsZ): significant increase in light scattering signal
MIC ([1]; Staphylococcus epidermidis, ATCC12228, read-out: MIC S. epidermidis ATCC 12228): 0.25 µg/mL
IC50 [2]: 18.6 µg/mL
Kd (SaFtsZ): 3.23 µM
MIC (S. aureus ATCC 29213 [3]; ATCC29213): 2 µg/mL
MIC (S. aureus ATCC 29213 [3]; ATCC29213, read-out: MIC S. aureus ATCC 29213): 2 µg/mL
MIC (S. aureus ATCC 29213 [3]; ATCC29213, read-out: S. aureus ATCC 29213 (MIC)): 2 µg/mL
Increase of MIC after 35 passages (S. aureus ATCC 29213 [4]): 8 fold
MIC (S. aureus ATCC BAA-1747; Staphylococcus aureus, ATCCBAA1747|MRSA, read-out: MIC S. aureus ATCC BAA-1747): 4 µg/mL
MIC (S. aureus ATCC BAA-41; Staphylococcus aureus, ATCCBAA41|MRSA, read-out: MIC S. aureus ATCC BAA-41): 1 µg/mL
MIC (E. faecium ATCC 700221; Enterococcus faecium, ATCC700221): 16 µg/mL
MIC (E. faecium ATCC 700221; read-out: MIC against VRE): 2 to 16 µg/mL
MIC (S. aureus ATCC BAA-1720; Staphylococcus aureus, ATCCBAA1720|MRSA, read-out: MIC S. aureus ATCC BAA-1720): 8 µg/mL
MIC (E. coli ATCC 25922; Escherichia coli, ATCC25922, read-out: MIC E. coli ATCC 25922): 2 µg/mL
MIC (MRSA strains): 1 to 8 µg/mL
MIC (E. faecium ATCC 49624; Enterococcus faecium, ATCC49624, read-out: MIC E. faecium ATCC 49624): 8 µg/mL
MIC (E. faecalis ATCC 29212; Enterococcus faecalis, ATCC29212, read-out: MIC E. faecalis ATCC 29212): 16 µg/mL
Effect on Z-ring formation (GFP-FtsZ localization) (Z-ring in B. subtilis): promoted the mislocalization of the FtsZ protein
MIC (S. aureus ATCC 43300; Staphylococcus aureus, ATCC43300|MRSA, read-out: MIC S. aureus ATCC 43300): 8 µg/mL
IC50 [5]: 20.2 µg/mL
IC50 [6]: 23.4 µg/mL
MIC (E. coli ATCC 8739): 2 µg/mL

2-((E)-4-(Dimethylamino)styryl)-1-methyl-4-((Z)-(3-(3-(piperidin-1-yl)propyl)benzo[d]thiazol-2(3H)-ylidene)methyl)quinolin-1-ium iodide [Compound 4e4]
MIC S. epidermidis ATCC 12228 [1]: 2 µg/mL
MIC E. coli ATCC BAA-2469 (E. coli ATCC BAA-2469): 8 µg/mL
MIC S. aureus ATCC 29213 (S. aureus ATCC 29213 [3]): 16 µg/mL
MIC S. aureus ATCC BAA-1747 (S. aureus ATCC BAA-1747): 16 µg/mL
MIC S. aureus ATCC BAA-41 (S. aureus ATCC BAA-41): 16 µg/mL
MIC E. faecium ATCC 700221 (E. faecium ATCC 700221): 4 µg/mL
MIC S. aureus ATCC BAA-1720 (S. aureus ATCC BAA-1720): 8 µg/mL
MIC E. faecium ATCC 49624 (E. faecium ATCC 49624): 32 µg/mL
MIC E. faecalis ATCC 29212 (E. faecalis ATCC 29212): 32 µg/mL
MIC S. aureus ATCC 43300 (S. aureus ATCC 43300): 8 µg/mL
MIC A. baumannii ATCC 19606 (A. baumannii ATCC 19606): >64 µg/mL
MIC P. aeruginosa ATCC BAA-2108 [7]: 64 µg/mL
MIC S. aureus ATCC BAA-44 (S. aureus ATCC BAA-44): 8 µg/mL
MIC B. subtilis 168 (B. subtilis 168): 8 µg/mL
MIC E. cloacae ATCC BAA-1143 (E. cloacae ATCC BAA-1143): 64 µg/mL

2-((E)-4-Hydroxystyryl)-1-methyl-4-((Z)-(3-(3-(piperidin-1-yl)propyl)benzo[d]thiazol-2(3H)-ylidene)methyl)quinolin-1-ium iodide [Compound 4e2]
MIC S. epidermidis ATCC 12228 [1]: 8 µg/mL
MIC E. coli ATCC BAA-2469 (E. coli ATCC BAA-2469): 8 µg/mL
MIC S. aureus ATCC 29213 (S. aureus ATCC 29213 [3]): 16 µg/mL
MIC S. aureus ATCC BAA-1747 (S. aureus ATCC BAA-1747): 32 µg/mL
MIC S. aureus ATCC BAA-41 (S. aureus ATCC BAA-41): 16 µg/mL
MIC E. faecium ATCC 700221 (E. faecium ATCC 700221): 8 µg/mL
MIC S. aureus ATCC BAA-1720 (S. aureus ATCC BAA-1720): 16 µg/mL
MIC E. coli ATCC 25922 (E. coli ATCC 25922): 4 µg/mL
MIC K. pneumoniae ATCC BAA-2470 [8]: 64 µg/mL
MIC E. faecium ATCC 49624 (E. faecium ATCC 49624): 16 µg/mL
MIC E. faecalis ATCC 29212 (E. faecalis ATCC 29212): >64 µg/mL
MIC S. aureus ATCC 43300 (S. aureus ATCC 43300): 8 µg/mL
MIC A. baumannii ATCC 19606 (A. baumannii ATCC 19606): >64 µg/mL
MIC P. aeruginosa ATCC BAA-2108 [7]: 64 µg/mL
MIC S. aureus ATCC BAA-44 (S. aureus ATCC BAA-44): 16 µg/mL
MIC B. subtilis 168 (B. subtilis 168): 4 µg/mL
MIC E. cloacae ATCC BAA-1143 (E. cloacae ATCC BAA-1143): >64 µg/mL

1-Methyl-2-((E)-4-(methylthio)styryl)-4-((Z)-(3-(3-(piperidin-1-yl)propyl)benzo[d]thiazol-2(3H)-ylidene)methyl)quinolin-1-ium iodide [Compound 4e3]
Effect on FtsZ polymerization at a concentration gradient (S. aureus FtsZ): did not show significant change
Light scattering signal compared to control (FtsZ polymerization) (S. aureus FtsZ): almost no signal change
MIC S. epidermidis ATCC 12228 [1]: 4 µg/mL
MIC S. aureus ATCC 29213 (S. aureus ATCC 29213 [3]): 8 µg/mL
MIC S. aureus ATCC BAA-1747 (S. aureus ATCC BAA-1747): 16 µg/mL
MIC S. aureus ATCC BAA-41 (S. aureus ATCC BAA-41): 16 µg/mL
MIC E. faecium ATCC 700221 (E. faecium ATCC 700221): 8 µg/mL
MIC S. aureus ATCC BAA-1720 (S. aureus ATCC BAA-1720): 16 µg/mL
MIC K. pneumoniae ATCC BAA-2470 [8]: 64 µg/mL
MIC E. faecium ATCC 49624 (E. faecium ATCC 49624): 16 µg/mL
MIC E. faecalis ATCC 29212 (E. faecalis ATCC 29212): >64 µg/mL
MIC S. aureus ATCC 43300 (S. aureus ATCC 43300): 8 µg/mL
MIC A. baumannii ATCC 19606 (A. baumannii ATCC 19606): 64 µg/mL
MIC S. aureus ATCC BAA-44 (S. aureus ATCC BAA-44): 8 µg/mL
MIC B. subtilis 168 (B. subtilis 168): 8 µg/mL
MIC E. cloacae ATCC BAA-1143 (E. cloacae ATCC BAA-1143): 64 µg/mL
